# Measurements as given in ChEMBL document CHEMBL4382247, “A novel series of napabucasin derivatives as orally active inhibitors of signal transducer and activator of transcription 3 (STAT3)” (Eur J Med Chem, 2019).
# The source made the active and inactive calls. No cut-off for these calls is given here.
# What was measured:
# [1] = test system: CT26; test: Potency index, ratio of napabucasin IC50 to test compound IC50 for mouse CT26 cells; type: functional
# [2] = Hepatotoxicity in BALB/c mouse implanted with mouse CT26 cells assessed as effect on liver morphology by measuring edema at 50 mg/kg, po administered once daily by H and E staining based histopathological analysis; type: toxicity, organism-based; conditions: in vivo
# In short: (§1)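 CT-26 subcutaneous flank tumour model in male BALB/c mice, five per group, dosed orally at 50mg/kg daily in 5% NMP/95% PEG 400 versus vehicle. After treatment, heart, liver, spleen, lung and kidney collected, sectioned and stained with H&E for histological examination.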
# [3] = test system: CT26; test: Antiproliferative activity against mouse CT26 cells after 72 hrs by MTT assay; type: functional, cell-based; conditions: CT26, 72 h
# In short: (§2)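 Cells seeded at 5 × 10^3 per well and cultured 24 h before compound addition at varied concentrations, then grown a further 72 h; 0.5% DMSO as solvent control. MTT (5mg/ml solution) added for 4 h, formazan dissolved in DMSO, absorbance read at 570nm. Each treatment in triplicate; Mean ± SD.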
# [4] = Cardiotoxicity in BALB/c mouse implanted with mouse CT26 cells assessed as effect on heart morphology by measuring necrosis at 50 mg/kg, po administered once daily by H and E staining based histopathological analysis; type: toxicity, organism-based; conditions: in vivo; in short: as §1
# [5] = Toxicity in BALB/c mouse implanted with mouse CT26 cells assessed as effect on spleen morphology by measuring cell inflammation at 50 mg/kg, po administered once daily by H and E staining based histopathological analysis; type: organism-based; conditions: in vivo; in short: as §1
# [6] = test system: HepG2; test: Antiproliferative activity against human HepG2 cells after 72 hrs by MTT assay; type: functional, cell-based; conditions: HepG2, 72 h; in short: as §2
# [7] = Toxicity in BALB/c mouse implanted with mouse CT26 cells assessed as effect on lung morphology by measuring necrosis at 50 mg/kg, po administered once daily by H and E staining based histopathological analysis; type: organism-based; conditions: in vivo; in short: as §1
# [8] = test system: HT-29; test: Potency index, ratio of napabucasin IC50 to test compound IC50 for human HT-29 cells; type: functional
# [9] = Toxicity in BALB/c mouse implanted with mouse CT26 cells assessed as behavioral alteration at 50 mg/kg, po administered once daily; type: organism-based; conditions: in vivo
# In short: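 Mice bearing subcutaneous CT-26 tumours, five per group, given 50mg/kg orally each day in 5% NMP/PEG 400, with an equal-volume vehicle control group. Body weight and behaviour monitored over the treatment period.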
# [10] = Hepatotoxicity in BALB/c mouse implanted with mouse CT26 cells assessed as effect on liver morphology by measuring cell inflammation at 50 mg/kg, po administered once daily by H and E staining based histopathological analysis; type: toxicity, organism-based; conditions: in vivo; in short: as §1
# [11] = test system: CT26; test: Antitumor activity against mouse CT26 cells implanted in BALB/c mouse assessed as tumor growth at 50 mg/kg, po administered once daily measured every 3 days relative to control; type: functional
# In short: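 Male BALB/c mice, 6 weeks old, given 1 × 10^6 CT-26 cells subcutaneously in the right flank. At about 70 mm3 tumour volume, randomized into groups of five and dosed orally once daily with 50mg/kg or vehicle (5% NMP in PEG 400). Tumours measured by caliper every 3 days, V = ab^2/2. Tumours weighed at sacrifice. TGI computed from mean tumour weights. T/C computed as mean RTV (Vt/V0) treated over control.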
# [12] = Toxicity in BALB/c mouse implanted with mouse CT26 cells assessed as effect on kidney morphology by measuring edema at 50 mg/kg, po administered once daily by H and E staining based histopathological analysis; type: organism-based; conditions: in vivo; in short: as §1
# [13] = Cardiotoxicity in BALB/c mouse implanted with mouse CT26 cells assessed as effect on heart morphology by measuring edema at 50 mg/kg, po administered once daily by H and E staining based histopathological analysis; type: toxicity, organism-based; conditions: in vivo; in short: as §1
# [14] = molecular target: Signal transducer and activator of transcription 3 (Homo sapiens, UniProt P40763); test: Inhibition of STAT3 phosphorylation at Y705 residue in human U251 cells at 200 nM after 24 hrs by Western blot analysis; type: cell-based
# Sequence of Signal transducer and activator of transcription 3 (P40763 whole entry): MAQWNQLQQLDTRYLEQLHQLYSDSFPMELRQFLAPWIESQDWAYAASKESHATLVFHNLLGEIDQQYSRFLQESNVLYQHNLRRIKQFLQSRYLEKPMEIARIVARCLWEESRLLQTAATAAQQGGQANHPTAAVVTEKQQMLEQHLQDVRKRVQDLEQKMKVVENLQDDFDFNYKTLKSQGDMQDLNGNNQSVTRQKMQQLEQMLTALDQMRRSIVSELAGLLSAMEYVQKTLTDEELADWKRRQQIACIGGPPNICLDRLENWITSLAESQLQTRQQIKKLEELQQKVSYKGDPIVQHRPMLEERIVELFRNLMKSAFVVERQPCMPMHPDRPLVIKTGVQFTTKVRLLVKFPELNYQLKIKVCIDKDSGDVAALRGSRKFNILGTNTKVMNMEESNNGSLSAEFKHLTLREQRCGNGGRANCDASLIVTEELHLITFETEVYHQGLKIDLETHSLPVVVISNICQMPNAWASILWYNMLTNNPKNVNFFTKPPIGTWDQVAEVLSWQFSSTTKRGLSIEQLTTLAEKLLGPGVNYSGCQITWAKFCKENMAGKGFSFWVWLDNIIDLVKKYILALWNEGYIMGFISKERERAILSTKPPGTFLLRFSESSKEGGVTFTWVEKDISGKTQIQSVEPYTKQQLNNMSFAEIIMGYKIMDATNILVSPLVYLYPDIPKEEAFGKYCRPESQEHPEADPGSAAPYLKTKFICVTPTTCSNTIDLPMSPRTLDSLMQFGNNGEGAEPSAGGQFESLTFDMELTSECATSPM
# In short: (§3)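 Cells treated 24 and 48 h. Lysed in RIPA with protease inhibitors, protein quantified by BCA, equal amounts run on 10% SDS-PAGE and transferred to PVDF. Blocked in 5% milk, probed overnight at 4 °C with anti-total STAT3, anti-p-STAT3 (Tyr705) and GAPDH antibodies. ECL detection.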
# [15] = test system: U-251; test: Decrease in total STAT3 level in human U251 cells at 200 nM after 24 hrs by Western blot analysis; type: ADME, cell-based; conditions: u-251, 24 h, 0.2 µM; in short: as §3
# [16] = test system: U-251; test: Antiproliferative activity against human U251 cells after 72 hrs by MTT assay; type: functional, cell-based; conditions: U-251, 72 h; in short: as §2
# [17] = test system: HepG2; test: Decrease in total STAT3 level in human HepG2 cells at 400 nM after 24 hrs by Western blot analysis; type: ADME, cell-based; conditions: hepg2, 24 h, 0.4 µM; in short: as §3
structure (smiles),measurement,setting,value
O=C(NCCN1CCCCC1)c1cc2c(o1)C(=O)c1ccccc1C2=O,Ratio IC50,[1],>10
same,Activity,[2],Non-Toxic
same,IC50,[3],140 nM
same,Activity,[4],Non-Toxic
same,Activity,[5],Non-Toxic
same,IC50,[6],490 nM
same,Activity,[7],Non-Toxic
same,Ratio IC50,[8],>10
same,Activity,[9],Non-Toxic
same,Activity,[10],Non-Toxic
same,T/C,[11],28%
same,Activity,[12],Non-Toxic
same,Activity,[13],Non-Toxic
same,inhibition,[14],Active
same,Activity,[15],Toxic
same,IC50,[16],220 nM
same,Activity,[17],Toxic
